C2C12 statin: protects C2C12 myotubes from simvastatin toxicity; ATP luminescence, 48 h; scaled: DMSO 0, geranylgeraniol control 100; rescue of ATP level, % at 7.49 µM; 0.78% of 330,000 active;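 active = mean ATP rescue above about 67%, or every replicate alone reaching that limit, limit read from the data, passing the limit was not always enough; inconclusive = no clear call, values can overlap the other calls; inactive = mean under the limit and some replicate under it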;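 also: myotubes were challenged with 10 µM simvastatin during compound exposure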
PDI inh: inhibitors of human protein disulfide isomerase; P07237; inhibition, % at 10 µM; AID 588391; 0.052% of 350,000 active; PDI insulin aggregation turbidity, A650, 90 min;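 active = mean inhibition across replicates of 30% or more, whatever share of single replicates reach that level; inconclusive = mean inhibition below 30% while every single replicate reaches 30%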
DENV2 CPE: inhibitors of DENV2 cytopathic effect; 1.7% of 350,000 active; AID 651640; DENV2-infected cells, cytopathic effect rescue, plate reader; CPE inhibition, % at 9.99 µM; in the data active = CPE inhibition above about 20%, passing the limit was not always enough; inconclusive = no clear call, values can overlap the other calls; tested in BHK-21 cells;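 also: 0% = median of neutral control wells and 100% = median of positive control wells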
Cneo AK release: Cryptococcus neoformans lysis via adenylate kinase release; C. neoformans lysis, adenylate kinase release luminescence, 4 h; normalised: neutral wells 0, clomiphene wells 100; lysis activity, % at 15 µM; 0.2% of 360,000 active; AID 651654;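 active = mean lysis activity across replicates of at least 80%, whatever share of replicates individually reach that level; inactive = mean lysis activity below 80%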
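read-out = cell lysis signal | test system = log-phase Cryptococcus neoformans yeast cells | input = cells at 5 × 10^6 per mL | medium = fresh YPD growth medium | signal = luminescent adenylate kinase detection reagent | timing = 4 h at 37 °C static, read 1 h later | dosing = single dose | controls = Clomiphene as positive lysis control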
CFTR F508del cor: correctors of CFTR F508del function in bronchial epithelial cells; CFBE cells, YFP halide quenching; stimulated with forskolin plus potentiator P3; % fluorescence drop versus neutral controls; activity (quench increase), % at 7.58 µM; 0.36% of 350,000 active; AID 720511;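 active = mean added fluorescence quench of at least 8% versus neutral control, with both replicates also reaching 8%; inconclusive = only one of the mean or replicate conditions met; inactive = mean below 8% and not both replicates reaching 8%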;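 also: cells transiently co-express mutant CFTR-F508del with the halide-sensitive YFP; corrector assay measuring rescue of mutant channel to the surface after 24 h compound exposure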
ERp5 inh: ERp5 (human) disulfide isomerase inhibition; Q15084; ERp5 insulin aggregation, absorbance 650 nm, 90 min; inhibition, % at 9.99 µM; 0.05% of 350,000 active;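 active = mean replicate inhibition above about 25%, with every replicate also reaching it, limit read from the data, passing the limit was not always enough; inconclusive = only one of those two criteria met; inactive = neither criterion met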
Target sequence (Q15084 whole entry, looked up): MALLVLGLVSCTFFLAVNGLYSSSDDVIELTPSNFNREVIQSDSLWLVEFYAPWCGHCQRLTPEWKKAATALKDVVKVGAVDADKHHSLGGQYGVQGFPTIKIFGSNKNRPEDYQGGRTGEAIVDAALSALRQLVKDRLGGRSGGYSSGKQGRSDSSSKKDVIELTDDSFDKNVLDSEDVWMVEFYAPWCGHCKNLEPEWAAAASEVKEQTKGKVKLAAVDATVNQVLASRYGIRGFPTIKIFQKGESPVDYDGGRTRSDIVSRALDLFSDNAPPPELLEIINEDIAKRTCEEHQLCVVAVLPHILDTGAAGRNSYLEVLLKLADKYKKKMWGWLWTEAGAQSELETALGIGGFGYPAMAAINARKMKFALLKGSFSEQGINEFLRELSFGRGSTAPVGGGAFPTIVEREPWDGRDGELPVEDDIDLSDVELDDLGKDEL
* = called active by the depositor; ? = inconclusive; · = no result given; ! = not confirmed by another sample. Most compounds without a hit are left out; they make up all but 2.3% or so of the library.

SMILES	C2C12 statin	PDI inh	DENV2 CPE	Cneo AK release	CFTR F508del cor	ERp5 inh
CC(=O)N1C[C@H]2[C@@H](c3ccccc31)[C@@H](CO)N2C(=O)Nc1ccc(F)cc1	16	·	-5	0	-4	-1
C[C@H](CO)N1C[C@H](C)[C@@H](CN(C)C(=O)Nc2cccc(F)c2)Oc2ncc(C3=CCCCC3)cc2C1=O	-4	·	20*	-1	1	0
C[C@@H]1CN([C@H](C)CO)C(=O)c2cc(NC(=O)Nc3cccc4ccccc34)ccc2O[C@H]1CN(C)Cc1ccc(Cl)c(Cl)c1	·	·	17	4	2	-3
CS(=O)(=O)N(CCc1ccccc1)CC(=O)Nc1ccccc1	4	4	7	-2	1	5
Cc1ccc2c(c1)-c1c(cnn1CC(=O)O)CO2	92*	-18	·	2	·	·
COC(=O)Cn1c2ccccc2c(=O)n1C(C)C	·	·	21*	·	1	6
Clc1ccc(CN2CCN(/N=C/c3ccco3)CC2)cc1	5	3	4	0	-1	0
O=C(c1cccnc1)N1CC2(C1)[C@H](c1ccccc1)[C@@H](CO)N2CC1CC1	·	·	10	·	-3	7
CCC(=O)N1[C@@H]2Cn3c(cccc3=O)[C@H]1[C@@H](C(=O)NC1CCCC1)[C@@H]2CO	·	·	-4	·	2	12
Cc1noc(C)c1S(=O)(=O)N(C)C[C@@H]1Oc2ccc(NS(=O)(=O)c3ccccc3)cc2CC(=O)N([C@H](C)CO)C[C@@H]1C	2	·	-1	0	2	0
COC(=O)COc1ccc(S(=O)(=O)Nc2ccccc2SC)cc1	127*	4	·	-3	·	·
Nc1nonc1-c1nc2ccccc2n1Cc1ccc(F)cc1Cl	116*	-12	·	-1	·	·
C[C@H](CO)N1C[C@H](C)[C@H](CN(C)C(=O)Nc2ccc(F)cc2)Oc2c(NC(=O)c3ccncc3)cccc2C1=O	5	·	-3	-1	-1	-4
CO[C@H]1CC[C@@H]2CCN(C)C(=O)[C@H](C)[C@@H](OC)CN(C)C(=O)c3cc(C#N)ccc3OC[C@H]1O2	5	·	-3	3	-2	1
COC(=O)N(C)C[C@H]1OCc2cn(nn2)CCCC(=O)N([C@@H](C)CO)C[C@@H]1C	-1	·	-7	84*!	-3	-7
CC(C)NC(=O)N1CCCCN2[C@@H](CO)[C@H](c3ccc(Br)cc3)[C@@H]2C1	11	·	-7	2	1	-5
O=C(O)c1ccccc1SC1CC(=O)N(c2cccc3ccccc23)C1=O (stereo not given)	-10	-3	0	2	-4	-2
COc1cc(C(=O)Oc2cccc(C=O)c2)cc(OC)c1OC	5	6	·	1	·	·
CN(C)CCN(C(=O)c1ccc2ccccc2c1)c1nc2c(F)cccc2s1	120*	3	1	0	1	1
O=C(CNC(=O)N1CC(=O)Nc2ccccc21)NCc1ccc(F)cc1	1	-2	113*	0	-2	1
O=C(Cc1ccccn1)NCC[C@@H]1CC[C@@H](NS(=O)(=O)c2ccc(Cl)cc2)[C@@H](CO)O1	0	·	34*	5	1	3
C[C@@H]1CN([C@H](C)CO)S(=O)(=O)c2ccc(-c3ccccc3)cc2O[C@@H]1CN(C)Cc1ccccn1	-59	·	-7	3	2	-8
C[C@@H]1CN([C@H](C)CO)C(=O)c2cc(NC(=O)Cn3cnnn3)ccc2O[C@H]1CN(C)Cc1ccc2c(c1)OCO2	12	·	21*	3	1	1
